For data set [1], the target named is T1, Sphingosine 1-phosphate receptor 2 (Homo sapiens, UniProt O95136). The data set is described as follows: Antagonist activity at human S1P2 receptor expressed in CHO cells assessed as EC80 S1P-induced calcium flux measured for 3 mins by fluorescence assay. Format: functional, cell-based. The method, boiled down: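 Same dye-loaded, starved human S1P2-CHO cells; after agonist readout, 15 min at 37 °C, then stimulated with S1P at EC80, fluorescence read 3 min. Max/baseline ratio normalized to vehicle and S1P EC80. 10-point 1/3 dilutions from 20 μM final; IC50 derived; geometric mean of ≥2 runs.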
For orientation: A change in cytosolic calcium serves as a functional read-out for many receptors and channels.

Data set [2] addresses T1, Sphingosine 1-phosphate receptor 2. Description: Antagonist activity at recombinant human S1P2 receptor expressed in CHO cells assessed as EC80 S1P-induced activation incubated for 4 hrs in presence of [35S]GTPgammaS by Topcount reader. Format: functional, cell-based. In outline:
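Membranes from stable lines overexpressing recombinant human S1P2, preincubated with PVT-WGA SPA beads, mixed with compound serial dilutions, [35S]GTPγS and S1P at EC80. Incubated 4 h at room temperature, centrifuged, scintillation counted. Antagonist mode; IC50 as geometric mean of ≥2 runs.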
In general terms: GTPγS resists hydrolysis and so accumulates on activated G proteins.

Data set [3] shares this target. The data set is described as follows: Antagonist activity at recombinant human S1P2 receptor in HFL1 cells assessed as inhibition of EC80 S1P-induced IL8 release incubated for 16 to 24 hrs in absence of HSA by ELISA. Format: functional, cell-based. In outline:
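HFL-1 lung fibroblasts seeded in 96- or 384-well plates, then medium replaced by starvation medium with 1% heat-inactivated FBS, ±1.95% HSA (2% HSA condition), 16–24 h. 10-point 1/3 dilutions, 30 μM top final, 1 h, then S1P at EC80 (without HSA: 1 μM 96-well or 0.5 μM 384-well; with HSA: 5 or 2 μM).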
(In general: In an ELISA, binding on a coated surface is turned into a signal by an enzyme label.)

Data set [4] can be described thus: Intrinsic clearance unbound in mouse liver microsomes at 1 uM […] by LC-MS/MS analysis. In kind it is ADME, Microsome.
Data set [5] deals with T1, Sphingosine 1-phosphate receptor 2. The data set is described as follows: Agonist activity at human S1P2 receptor expressed in CHO cells assessed as calcium flux measured for 3 mins by fluorescence assay. In kind it is functional, cell-based. The conditions noted are these: read-out: IC50 (the source's name). The method, boiled down:
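CHO cells stably overexpressing human S1P2, seeded overnight at 37 °C/5% CO2, washed and starved 1 h in F-12 with 0.1% fatty-acid-free BSA, loaded with Fluo 8 dye with 5 mM probenecid. Compound added, fluorescence read 3 min; max/baseline ratio normalized to vehicle and S1P EC100. 10-point 1/3 dilutions from 23.3 μM final; EC50 derived; geometric mean of ≥2 runs.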

Data set [6] is described as follows: Intrinsic clearance unbound in human liver microsomes at 1 uM […] by LC-MS/MS analysis. In kind it is ADME, Microsome.

A value given as a limit tells only on which side of the number the result lay.

The source of these data is ChEMBL document CHEMBL4834436, “Discovery of the S1P2 Antagonist GLPG2938 (1-[2-Ethoxy-6-(trifluoromethyl)-4-pyridyl]-3-[[5-methyl-6-[1-methyl-3-(trifluoromethyl)pyrazol-4-yl]pyridazin-3-yl]methyl]urea), a Preclinical Candidate for the Treatment of Idiopathic Pulmonary Fibrosis” (J Med Chem, 2021).

T1 sequence (O95136 whole entry): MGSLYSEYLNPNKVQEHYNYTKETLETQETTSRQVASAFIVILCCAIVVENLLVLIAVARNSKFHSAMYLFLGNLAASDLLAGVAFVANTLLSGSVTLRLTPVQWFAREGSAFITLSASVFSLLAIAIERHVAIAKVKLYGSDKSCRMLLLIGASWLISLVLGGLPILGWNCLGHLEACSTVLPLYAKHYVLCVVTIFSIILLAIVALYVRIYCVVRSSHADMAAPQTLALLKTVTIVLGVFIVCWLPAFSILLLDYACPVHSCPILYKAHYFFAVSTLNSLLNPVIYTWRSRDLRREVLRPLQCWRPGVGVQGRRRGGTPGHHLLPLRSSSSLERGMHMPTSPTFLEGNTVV

The IC50 is the concentration that gives 50% inhibition. `Cc1cc(CNC(=O)c2cc3c(Cl)nc(Cl)cc3[nH]2)ncc1-c1cn(C)nc1C`: the half-inhibitory concentration (IC50) in data set [1] is 0.89 µM; in data set [2] it was 1.3 µM; in data set [3] it was 0.0013 µM. This molecule also had a CL free in data set [4] of 633 mL/min/kg.
In the case of `Cc1cc(CO)nc(NNC(=O)Nc2cc(Cl)nc(Cl)c2)c1`, the EC50 in data set [5] is over 23 µM. Moreover, the half-inhibitory concentration (IC50) in data set [1] was over 6.6 µM; in data set [2], 31 µM.
Consider `Cc1cc(NNC(=O)Nc2cc(Cl)nc(Cl)c2)nc(-c2ccc(F)cc2)c1`, for which the EC50 in data set [5] was over 23 µM. The IC50 in data set [1] is 1.3 µM; in data set [2], 6.2 µM.
In the case of `Cc1cc(CNC(=O)Nc2cc(Cl)nc(Cl)c2)ncc1-c1cn(C)nc1C`, the IC50 is 0.3 µM in data set [1], 0.77 µM in data set [2] and 0.00077 µM in data set [3]. In data set [4], the CL free turned out to be 200 mL/min/kg.
`Cc1cc(NNC(=O)Nc2cc(Cl)nc(Cl)c2)ncc1-c1ccn(C)n1`: in data set [5], the EC50 is over 23 µM. Moreover, the figures for the IC50 in data set [1] and in data set [2] were 4 µM and 9.3 µM, respectively.
In the case of `Cc1cc(NNC(=O)Nc2cc(Cl)nc(Cl)c2)nc(-c2cnn(C)c2)c1`, the EC50 in data set [5] was over 23 µM. The IC50 in data set [1] was over 2.1 µM; in data set [2], 3.1 µM.
`Cc1cc(CNC(=O)Nc2cc(Cl)cc(Cl)c2)ncc1-c1cn(C)nc1C`: the half-maximal inhibitory concentration (IC50) in data set [1] was determined as 0.16 µM; in data set [2], 0.3 µM; in data set [3], 0.0003 µM. The CL free in data set [4] came to 2650 mL/min/kg.
Turning to `Cc1cc(NNC(=O)Nc2cc(Cl)nc(Cl)c2)nc(C(=O)N(C)C2CC2)c1`, the EC50 in data set [5] is over 23 µM. Further, the IC50 in data set [1] is over 20 µM.
As to `CCOc1nc(Cl)cc2nc(NCc3cc(C)c(-c4cn(C)nc4C)cn3)[nH]c12`, the 50% inhibitory concentration (IC50) in data set [1] was 0.033 µM; in data set [2] it was 2.25 µM; in data set [3], 0.00225 µM. Besides, the CL free in data set [4] was 1370 mL/min/kg.
The corresponding values for `Cc1cc(CNC(=O)c2cc(Cl)nc(Cl)c2)ncc1-c1cn(C)nc1C` are over 19 µM, over 100 µM, over 0.1 µM and 85 mL/min/kg.
The like results for `Cc1cc(CNC(=O)c2cc3c(Cl)cc(Cl)cc3[nH]2)ncc1-c1cn(C)nc1C` were, in that order, 0.11 µM, 0.61 µM, 0.00061 µM and over 783 mL/min/kg.
In the case of `Cc1cc(CNC(=O)Cc2ccc(Cl)c(Cl)c2)ncc1-c1cn(C)nc1C`, the IC50 in data set [1] is over 19 µM; in data set [2] (cho) it was “Not Active”. Also, the CL free in data set [4] amounted to 3770 mL/min/kg.
Consider `CCOc1cc(NC(=O)NCc2cc(C)c(Nc3cn(C)nc3C)cn2)cc(C(F)(F)F)n1`, for which the IC50 in data set [1] came out at 0.012 µM; in data set [2] it was 55 µM; in data set [3] it was 0.055 µM. In addition, the CL free in data set [4] was 867 mL/min/kg; in data set [6] it was 267 mL/min/kg.
For the molecule `CCOc1cc(NC(=O)NCc2cc(C)c(N3CC(C)OC(C)C3)cn2)cc(Cl)n1` (stereo unspecified), the half-inhibitory concentration (IC50) in data set [1] came to 0.016 µM; in data set [2], 105 µM; in data set [3], 0.105 µM. The CL free in data set [4] came to 500 mL/min/kg; in data set [6], 125 mL/min/kg.
Take `Cc1cc(NNC(=O)Nc2cc(Cl)nc(Cl)c2)nc(C(=O)NC2CC2)c1`: the EC50 in data set [5] was over 23 µM. Further, the concentration for half-maximal inhibition (IC50) in data set [1] worked out at 4.5 µM.
The corresponding values for `Cc1cc(NNC(=O)Nc2cc(Cl)nc(Cl)c2)nc(C(=O)N(C)C)c1` are over 23 µM and over 19 µM.
With `Cc1cc(CNc2nc3cc(Cl)c(Cl)cc3[nH]2)ncc1-c1cn(C)nc1C`, the results for the IC50 in data set [1], in data set [2] and in data set [3] were 0.009 µM, 0.43 µM and 0.00043 µM, respectively. In data set [4], this molecule yielded a CL free of 2580 mL/min/kg.
Regarding `Cc1cc(CNC(=O)Nc2cc(OCCN(C)C)nc(C(F)(F)F)c2)nnc1-c1cn(C)nc1C(F)(F)F`, the concentration for half-maximal inhibition (IC50) in data set [1] was 2140 µM; in data set [2], over 10000 µM; in data set [3], over 10 µM. For the same molecule, the CL free in data set [4] was under 90 mL/min/kg; in data set [6], 23.3 mL/min/kg.
As for `Cc1cc(C#N)nc(NNC(=O)Nc2cc(Cl)nc(Cl)c2)c1`, the EC50 in data set [5] was over 23 µM. Also, the IC50 in data set [1] is over 6.6 µM.
